Data on 15 molecules can be found in ChEMBL document CHEMBL2396619, “Synthesis and neuroprotective effect of E-3,4-dihydroxy styryl aralkyl ketones derivatives against oxidative stress and inflammation” (Bioorg Med Chem Lett, 2013).

In one data set the test system is PC-12. Description: Neuroprotective activity in rat PC12 cells assessed as protection against H2O2-induced reduction of cell viability at 10 uM treated 3 hrs before H2O2 addition measured after 5 hrs by MTT assay. In kind it is functional, cell-based. The procedure, abridged: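 PC12 cells pretreated with compound at 10 µM for 3 h, then exposed to 500 µM H2O2 for 5 h. Viability measured by MTT and expressed as OD(treated)/OD(control) ×100%, with untreated cells (no compound, no H2O2) set to 100%. Mean ± SD, n = 3.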
In general terms: Tetrazolium dyes change colour on reduction, which living cells bring about.

Data set [1] concerns BV-2. Description: Antineuroinflammatory activity in mouse BV2 cells assessed as reduction of LPS-induced nitric oxide production treated 3 hrs before LPS addition measured after 24 hrs by Griess assay. It is filed as functional, cell-based. The gist of the method: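 LPS-stimulated BV2 microglia; nitrite in culture supernatant measured by Griess assay: supernatant mixed with an equal amount of Griess reagent, incubated in the dark, absorbance read at 540 nm.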
Background: Griess reagent forms a coloured azo dye with nitrite.

Data set [2] in a line: Cytotoxicity against mouse BV2 cells assessed as cell viability at 50 uM after 24 hrs by MTT assay. In kind it is cell-based, BV-2. The conditions noted are these: read-out: Activity. The procedure, abridged: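 BV2 cells exposed to compounds at up to 50 µM for up to 24 h; viability determined by MTT assay.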
Data set [3] has as its system Radical scavenging activity. Description: Antioxidant activity assessed as DPPH free radical scavenging activity at 50 uM after 60 mins by spectrophotometry. In kind it is functional. (In general: DPPH is a stable violet radical that fades when it is reduced.)
For data set [4], the system named is Radical scavenging activity. Description: Antioxidant activity assessed as DPPH free radical scavenging activity after 60 mins by spectrophotometry. In kind it is functional.
In data set [5] the test system is BV-2. Put plainly: Ratio of caffeic acid phenethyl ester IC50 to compound IC50 for antineuroinflammatory activity in mouse BV2 cells assessed as reduction of LPS-induced nitric oxide production. It is filed as functional.
The nature of data set [6]: Ratio of caffeic acid phenethyl ester IC50 to compound IC50 for DPPH free radical scavenging activity.

The source made the active and inactive calls. The rule behind the calls is not given here.

In general, IC50 refers to the concentration needed to halve the response being measured. For the molecule `CC(=O)Oc1ccc(/C=C/C(=O)CCc2ccccc2)cc1OC(C)=O`, in the data set with PC-12, the result was Active. In addition, the 50% inhibitory concentration (IC50) in the data set with BV-2 [1] was determined as 12.3 µM. Besides, the viability at 24 h, 50 µM in data set [2] was above 90%. The inhibition result in data set [3] was “inactive”.
`O=C(/C=C/c1ccc(O)c(O)c1)CCc1cccc(Cl)c1`: in the data set with PC-12, the result was Active. Further, the results for the IC50 (with BV-2 [1]; in data set [4]) were 10.3 µM and 11.1 µM, respectively. Besides, in data set [2], the viability at 24 h, 50 µM is above 90%.
In the case of `CC(=O)Oc1ccc(/C=C/C(=O)CCCCc2ccccc2)cc1OC(C)=O`, the result in the data set on PC-12 was Active. Moreover, the half-maximal inhibitory concentration (IC50) in the data set with BV-2 [1] turned out to be 4.2 µM. Moreover, the viability at 24 h, 50 µM in data set [2] was above 90%. In addition, in data set [3], the inhibition entry is “inactive”. Moreover, the “Ratio IC50” value in the data set on BV-2 [5] is reported as 1.5.
As to `COc1ccc(CCC(=O)/C=C/c2ccc(OC(C)=O)c(OC(C)=O)c2)cc1OC`, the outcome with PC-12 was Active. Moreover, the half-maximal inhibitory concentration (IC50) in the data set on BV-2 [1] worked out at 12.6 µM. Also, in data set [2], the viability at 24 h, 50 µM was above 90%. In data set [3], the inhibition result is “inactive”.
Regarding `CC(=O)Oc1ccc(/C=C/C(=O)OCCc2ccccc2)cc1OC(C)=O`, the inhibition result in data set [3] was “inactive”.
With `CC(=O)Oc1ccc(/C=C/C(=O)CCc2cccc(Cl)c2)cc1OC(C)=O`, in the data set on PC-12, the result was Active. The concentration for half-maximal inhibition (IC50) in the data set with BV-2 [1] was found to be 8.3 µM. In addition, the viability at 24 h, 50 µM in data set [2] was above 90%. For the same molecule, the inhibition result in data set [3] was “inactive”.
As to `COc1cc(CCC(=O)/C=C/c2ccc(O)c(O)c2)ccc1O`, the result with PC-12 was Active. The values for the half-inhibitory concentration (IC50) (in the data set on BV-2 [1]; in data set [4]) were 6.3 µM and 12.1 µM, respectively. Further, the viability at 24 h, 50 µM in data set [2] is above 90%.
As for `O=C(/C=C/c1ccc(O)c(O)c1)CCCc1ccccc1`, the result in the data set on PC-12 was Active. Besides, the concentration for half-maximal inhibition (IC50) in the data set on BV-2 [1] was 6.4 µM; in data set [4], 9.2 µM. Moreover, in data set [6], the Ratio IC50 turned out to be 1.3. In addition, the viability at 24 h, 50 µM in data set [2] is above 90%.
As to `COc1ccc(CCC(=O)/C=C/c2ccc(OC(C)=O)c(OC(C)=O)c2)c(OC)c1`, the outcome in the data set on PC-12 was Active. The 50% inhibitory concentration (IC50) in the data set on BV-2 [1] worked out at 9.3 µM. Besides, the viability at 24 h, 50 µM in data set [2] is above 90%. Further, the inhibition entry in data set [3] is “inactive”.
As for `COc1cc(CCC(=O)/C=C/c2ccc(OC(C)=O)c(OC(C)=O)c2)ccc1O`, in the data set with PC-12, the result was Active. In the data set on BV-2 [1], the IC50 came out at 5.5 µM. Further, in data set [2], the viability at 24 h, 50 µM was above 90%. In addition, the inhibition entry in data set [3] is “inactive”.
Regarding `CC(=O)Oc1ccc(/C=C/C(=O)CCCc2ccccc2)cc1OC(C)=O`, in the data set on PC-12, the result was Active. For the same molecule, in the data set on BV-2 [1], the IC50 amounted to 5.3 µM. In data set [2], the viability at 24 h, 50 µM was above 90%. For the same molecule, the inhibition result in data set [3] was “inactive”.
As for `COc1ccc(CCC(=O)/C=C/c2ccc(O)c(O)c2)cc1OC`, the result in the data set with PC-12 was Active. Further, the IC50 in the data set with BV-2 [1] is 14.5 µM; in data set [4], 13.2 µM. Moreover, the viability at 24 h, 50 µM in data set [2] was above 90%.
As for `O=C(/C=C/c1ccc(O)c(O)c1)CCCCc1ccccc1`, the result in the data set on PC-12 was Active. Moreover, the IC50 amounted to 5.9 µM with BV-2 [1] and 10.6 µM in data set [4]. The viability at 24 h, 50 µM in data set [2] was above 90%.
For `COc1ccc(CCC(=O)/C=C/c2ccc(O)c(O)c2)c(OC)c1` the same measures were “Active”, 10.6 µM, 14 µM and above 90%.
As for `O=C(/C=C/c1ccc(O)c(O)c1)CCc1ccccc1`, the outcome in the data set on PC-12 was Active. Besides, the values for the IC50 (with BV-2 [1]; in data set [4]) were 14.1 µM and 12.7 µM, respectively. Also, the viability at 24 h, 50 µM in data set [2] was above 90%.
